Measured values from ChEMBL document CHEMBL1137481, “Discovery of platelet-type 12-human lipoxygenase selective inhibitors by high-throughput screening of structurally diverse libraries” (Bioorg Med Chem, 2007).

Columns and labels:
[1] = target: T1, Polyunsaturated fatty acid lipoxygenase ALOX12 (Homo sapiens) (UniProt P18054); assay: Inhibition of human 12-hLO at 40 uM by HTP assay
T1 sequence (whole entry): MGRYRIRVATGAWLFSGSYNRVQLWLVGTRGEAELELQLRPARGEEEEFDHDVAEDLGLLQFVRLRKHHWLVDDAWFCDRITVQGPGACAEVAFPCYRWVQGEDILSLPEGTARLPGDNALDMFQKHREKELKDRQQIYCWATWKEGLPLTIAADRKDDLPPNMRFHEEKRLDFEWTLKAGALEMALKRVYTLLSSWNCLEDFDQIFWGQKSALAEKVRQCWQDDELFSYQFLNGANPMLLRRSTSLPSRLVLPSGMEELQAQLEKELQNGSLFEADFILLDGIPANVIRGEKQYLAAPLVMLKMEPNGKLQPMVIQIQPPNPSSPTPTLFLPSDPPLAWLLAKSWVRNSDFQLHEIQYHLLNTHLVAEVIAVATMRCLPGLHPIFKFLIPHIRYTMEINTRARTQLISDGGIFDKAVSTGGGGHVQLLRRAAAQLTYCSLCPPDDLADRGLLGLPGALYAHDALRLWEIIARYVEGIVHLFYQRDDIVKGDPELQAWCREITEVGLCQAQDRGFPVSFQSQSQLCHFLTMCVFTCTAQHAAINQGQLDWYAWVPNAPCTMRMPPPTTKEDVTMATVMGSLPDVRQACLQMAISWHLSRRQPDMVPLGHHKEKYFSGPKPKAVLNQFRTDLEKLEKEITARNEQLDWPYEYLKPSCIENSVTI
Outline: (§1)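 384-well xylenol orange endpoint assay. 30 µM substrate (arachidonic acid for 12-hLO in 25 mM Hepes pH 8.0; linoleic acid for 15-hLO-1 in 25 mM HEPES pH 7.5), 0.1% Triton X-100. Inhibitor at 40 µM final from DMSO. Reactions started with ~40 nM enzyme and stopped at ~35% completion with 100 µM xylenol orange and 150 µM ferrous ammonium sulfate in 25 mM H2SO4. Read at 560 nm after 30 min dark shaking. Triplicate, normalised to no-enzyme and DMSO controls.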

[2] = target: T1, Polyunsaturated fatty acid lipoxygenase ALOX12 (Homo sapiens); assay: Inhibition of human 12-hLO at 10 uM by MI assay
Outline: (§2)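 One-point manual continuous assay at 23 °C, stirred, following conjugated diene at 234 nm. 12-hLO (~40 nM, His6-tagged) with arachidonic acid in 25 mM Hepes pH 8, 0.01% Triton X-100. 15-hLO-1 (~40 nM) with linoleic acid in 25 mM Hepes pH 7.5, 0.01% Triton X-100. 10 µM inhibitor.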

[3] = target: T2, Polyunsaturated fatty acid lipoxygenase ALOX15 (Homo sapiens) (UniProt P16050); assay: Inhibition of human 15-hLO1 at 40 uM by HTP assay; outline: as §1
T2 sequence (whole entry): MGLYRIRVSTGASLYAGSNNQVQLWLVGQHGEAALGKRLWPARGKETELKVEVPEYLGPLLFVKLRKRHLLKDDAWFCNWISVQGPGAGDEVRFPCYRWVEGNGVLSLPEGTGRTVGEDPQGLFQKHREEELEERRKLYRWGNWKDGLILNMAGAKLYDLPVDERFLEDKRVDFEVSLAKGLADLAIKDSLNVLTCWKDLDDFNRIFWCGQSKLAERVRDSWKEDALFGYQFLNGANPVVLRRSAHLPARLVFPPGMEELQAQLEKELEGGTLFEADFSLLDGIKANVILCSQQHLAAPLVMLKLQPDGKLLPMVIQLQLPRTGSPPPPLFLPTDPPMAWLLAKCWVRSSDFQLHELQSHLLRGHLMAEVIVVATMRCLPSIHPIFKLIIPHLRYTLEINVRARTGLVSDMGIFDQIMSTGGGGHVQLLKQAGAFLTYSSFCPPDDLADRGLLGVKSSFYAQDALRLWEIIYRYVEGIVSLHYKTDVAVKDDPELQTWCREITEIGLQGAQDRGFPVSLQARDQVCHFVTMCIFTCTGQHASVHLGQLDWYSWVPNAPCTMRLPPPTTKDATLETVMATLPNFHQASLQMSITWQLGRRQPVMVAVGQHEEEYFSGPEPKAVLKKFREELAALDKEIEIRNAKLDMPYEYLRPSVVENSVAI

[4] = target: T2, Polyunsaturated fatty acid lipoxygenase ALOX15 (Homo sapiens); assay: Inhibition of human 15-hLO1 at 10 uM by MI assay; outline: as §2
[5] = target: T3, Polyunsaturated fatty acid lipoxygenase ALOX12 (Homo sapiens, UniProt P18054); assay: Inhibition of human 12-hLO
T3 sequence (P18054 whole entry): T1 sequence (whole entry)
Outline: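 Rate from conjugated diene formation at 234 nm, room temperature (23 °C), stirred 2 mL reactions. 12-hLO (N-terminal His6-tagged, ~40 nM) with arachidonic acid in 25 mM Hepes pH 8, 0.01% Triton X-100. 15-hLO-1 (His6-tagged, ~40 nM) with linoleic acid, 15-hLO-2 (1 µM, SF9-expressed) with arachidonic acid, both in 25 mM Hepes pH 7.5, 0.01% Triton X-100. Rates at various inhibitor concentrations fit to saturation curve for IC50.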

[6] = target: T4, Polyunsaturated fatty acid lipoxygenase ALOX15 (Homo sapiens, UniProt P16050); assay: Inhibition of human 15-hLO1
T4 sequence (P16050 whole entry): T2 sequence (whole entry)

Homo sapiens = species: Homo sapiens; assay: Selectivity for 12-hLO over 15-hLO1
Outline: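 Ratio of IC50 for 15-hLO-1 over IC50 for 12-hLO. Both come from the 234 nm conjugated-diene rate assay: 12-hLO with arachidonic acid at pH 8, 15-hLO-1 with linoleic acid at pH 7.5, 0.01% Triton X-100, 23 °C. IC50 taken from saturation-curve fits.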

SMILES	inhibition [1]	inhibition [2]	inhibition [3]	inhibition [4]	IC50 [5]	Ki [5]	Ki [6]	Ratio Ki (Homo sapiens)
O=C(O)c1cc(C(=O)C(=O)c2cc(C(=O)O)c(O)c3ccccc23)c2ccccc2c1O	46%	88%	0%	0%	0.15 µM			
COc1c(O)cc2oc3cc(O)c(CC=C(C)C)c(O)c3c(=O)c2c1CC=C(C)C [MANGOSTIN]	47%	100%	12%	36%	0.58 µM			
C[C@H](NC(=O)[C@H](C[C@H](C)C(Cl)(Cl)Cl)N(C)C(=O)C[C@H](C)C(Cl)(Cl)Cl)c1nccs1 [DYSIDENIN]						9 µM	8 µM	1
Oc1c(Cl)cc(C(c2cc(Cl)c(O)c(Cl)c2)C(c2cc(Cl)c(O)c(Cl)c2)c2cc(Cl)c(O)c(Cl)c2)cc1Cl	70%	100%	37%	36%	0.21 µM			
Oc1cccc2ccc(SSc3ccc4cccc(O)c4n3)nc12	71%	0%	39%	0%				
C[C@H](c1nccs1)N(C)C(=O)[C@H](C[C@H](C)C(Cl)(Cl)Cl)NC(=O)C[C@H](C)C(Cl)(Cl)Cl [NEODYSIDENIN]					> 100 µM	17 µM		
